Reference: PMC3325328 (Journal of Medicinal Chemistry, 2012)

Key:
[1] = biological target: murine TLR2 (Mus musculus, UniProt Q9QUN7); assay: murine TLR2-specific NF-κB reporter gene assay; format: cell-based; settings: for mTLR2-agonistic activity (in words): murine TLR2 reporter gene assay
Procedure, shortened: (§1)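 HEK-Blue reporter cells with NF-κB-driven secreted alkaline phosphatase (sAP) were plated at ~10⁵ cells/mL and grown to confluency. They were then stimulated for 12 h with serially diluted test compound. Extracellular sAP in the supernatant was read spectrophotometrically at 620 nm using an alkaline phosphatase-specific chromogen in the detection medium. Samples were run in quadruplicate, with means and standard deviations shown.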

[2] = biological target: T1, human TLR2 (Homo sapiens, UniProt O60603); assay: human TLR2-specific NF-κB reporter gene assay; format: cell-based; settings: for absolute magnitude of TLR2-induced NF-κB activation (in words): Fig. 1
Procedure, shortened: as §1

[3] = biological target: T1, human TLR2; settings: cited from earlier work

T1 sequence (O60603 21-784): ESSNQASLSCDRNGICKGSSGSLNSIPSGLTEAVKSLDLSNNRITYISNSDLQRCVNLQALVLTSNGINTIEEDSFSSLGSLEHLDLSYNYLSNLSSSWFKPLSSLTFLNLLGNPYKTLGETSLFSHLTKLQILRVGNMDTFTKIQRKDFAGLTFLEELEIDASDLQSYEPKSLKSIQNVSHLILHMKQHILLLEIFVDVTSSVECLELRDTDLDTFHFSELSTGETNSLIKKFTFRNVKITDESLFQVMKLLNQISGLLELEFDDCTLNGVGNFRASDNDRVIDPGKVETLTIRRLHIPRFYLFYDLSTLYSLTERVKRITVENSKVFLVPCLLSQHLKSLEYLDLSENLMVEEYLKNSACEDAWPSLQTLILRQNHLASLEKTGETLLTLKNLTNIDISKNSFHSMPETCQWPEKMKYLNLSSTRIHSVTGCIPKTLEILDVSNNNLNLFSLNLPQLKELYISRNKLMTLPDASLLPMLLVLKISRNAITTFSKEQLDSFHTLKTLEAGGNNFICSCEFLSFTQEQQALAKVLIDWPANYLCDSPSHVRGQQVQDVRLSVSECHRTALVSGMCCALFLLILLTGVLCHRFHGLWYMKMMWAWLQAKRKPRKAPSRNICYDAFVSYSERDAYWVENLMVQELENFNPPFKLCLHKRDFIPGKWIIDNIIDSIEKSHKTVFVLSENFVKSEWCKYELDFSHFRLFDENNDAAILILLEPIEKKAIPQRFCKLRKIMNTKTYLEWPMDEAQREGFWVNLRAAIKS
Chain of murine TLR2 (Q9QUN7 25-784): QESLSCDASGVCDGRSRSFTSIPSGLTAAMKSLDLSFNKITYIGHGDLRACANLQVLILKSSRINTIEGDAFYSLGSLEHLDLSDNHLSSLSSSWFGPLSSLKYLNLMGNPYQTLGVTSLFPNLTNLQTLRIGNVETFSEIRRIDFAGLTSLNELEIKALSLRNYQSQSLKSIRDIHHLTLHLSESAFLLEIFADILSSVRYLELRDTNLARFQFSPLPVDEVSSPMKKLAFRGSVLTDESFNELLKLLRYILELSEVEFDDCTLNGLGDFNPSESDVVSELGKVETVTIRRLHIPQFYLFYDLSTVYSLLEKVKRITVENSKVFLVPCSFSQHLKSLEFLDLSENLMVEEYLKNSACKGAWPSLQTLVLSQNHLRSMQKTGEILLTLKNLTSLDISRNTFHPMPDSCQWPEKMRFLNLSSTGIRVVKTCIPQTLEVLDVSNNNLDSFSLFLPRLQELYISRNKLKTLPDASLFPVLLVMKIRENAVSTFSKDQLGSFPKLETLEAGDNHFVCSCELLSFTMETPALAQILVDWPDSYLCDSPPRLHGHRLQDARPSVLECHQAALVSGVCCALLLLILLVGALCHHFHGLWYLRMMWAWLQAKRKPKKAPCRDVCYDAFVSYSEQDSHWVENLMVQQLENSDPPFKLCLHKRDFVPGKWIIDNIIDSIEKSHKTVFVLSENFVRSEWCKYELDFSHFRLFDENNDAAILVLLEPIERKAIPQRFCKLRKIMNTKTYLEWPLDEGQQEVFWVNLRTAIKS

With `CCCCCCCCCCCCCCCC(=O)OCCSC[C@H](N)C(=O)N[C@@H](CO)C(=O)OC` [Compound 6d] the “specificity for human versus murine TLR2 (in words)” value ([1]; human and murine TLR2 reporter gene assays) was “exquisite specificity in activating human TLR2 (hTLR2), but not murine TLR2 (mTLR2)” and the “mTLR2-agonistic activity (in words)” value [1] was “entirely inactive”.

For `CCCCCCCCCCCCCCCCCC(=O)OCCSC[C@H](N)C(=O)N[C@@H](CO)C(=O)OC` [Compound 6e, 2-(((R)-2-amino-3-(((S)-3-hydroxy-1-methoxy-1-oxopropan-2-yl)amino)-3-oxopropyl)thio)ethyl stearate], the “mTLR2-agonistic activity (in words)” value [1] was “entirely inactive”.

With `COC(=O)[C@H](CO)NC(=O)[C@@H](N)CSCCOC(=O)c1ccc(-c2ccccc2)cc1` [Compound 6f, 2-(((R)-2-amino-3-(((S)-3-hydroxy-1-methoxy-1-oxopropan-2-yl)amino)-3-oxopropyl)thio)ethyl [1,1'-biphenyl]-4-carboxylate] the “hTLR2-agonistic activity (in words)” value [2] was “complete absence of activity”.

With `COC(=O)[C@H](CO)NC(=O)[C@@H](N)CSCCOC(=O)c1cccc(-c2ccccc2)c1` [Compound 6g, 2-(((R)-2-amino-3-(((S)-3-hydroxy-1-methoxy-1-oxopropan-2-yl)amino)-3-oxopropyl)thio)ethyl [1,1'-biphenyl]-3-carboxylate] the “hTLR2-agonistic activity (in words)” value [2] was “complete absence of activity”.

With `CCCCCCCCCCCCCCN(CCCCCCCCCCCCCC)CC(=O)OCCSC[C@H](N)C(=O)N[C@@H](CO)C(=O)OC` [Compound 10a, (S)-methyl 2-((R)-2-amino-3-((2-(2-(ditetradecylamino)acetoxy)ethyl)thio)propanamido)-3-hydroxypropanoate] the “hTLR2-agonistic activity (in words)” value [2] was “completely inactive”.

In the case of `CCCCCCCCCCCCCCNCC(=O)OCCSC[C@H](N)C(=O)N[C@@H](CO)C(=O)OC` [Compound 10b, (S)-methyl 2-((R)-2-amino-3-((2-(2-(tetradecylamino)acetoxy)ethyl)thio)propanamido)-3-hydroxypropanoate], the “hTLR2-agonistic activity (in words)” value [2] is reported as “completely inactive”.

In the case of `CCCCCCCCCCCCCCCC(=O)OCCSC[C@H](NC(C)=O)C(=O)N[C@@H](CO)C(=O)OC` [Compound 11d, 2-(((R)-2-acetamido-3-(((S)-3-hydroxy-1-methoxy-1-oxopropan-2-yl)amino)-3-oxopropyl)thio)ethyl palmitate], the “absolute magnitude of TLR2-induced NF-κB activation (in words)” value [2] is reported as “far greater”.

In the case of `CCCCCCCCCCCCCCCC(=O)N[C@@H](CSCCOC(=O)CCCCCCCCCCCCCCC)C(=O)N[C@@H](CO)C(=O)OC` [Compound 11g, 2-(((R)-3-(((S)-3-hydroxy-1-methoxy-1-oxopropan-2-yl)amino)-3-oxo-2-palmitamidopropyl)thio)ethyl palmitate], the “hTLR2-agonistic activity (in words)” value [2] is reported as “complete loss of activity”.

For `CCCCCCCCCCCCCCCC(=O)OCCSC[C@H](NC(=O)C(F)(F)F)C(=O)N[C@@H](CO)C(=O)OC` [Compound 11h, 2-(((R)-3-(((S)-3-hydroxy-1-methoxy-1-oxopropan-2-yl)amino)-3-oxo-2-(2,2,2-trifluoroacetamido)propyl)thio)ethyl palmitate], the “absolute magnitude of TLR2-induced NF-κB activation (in words)” value [2] was “low magnitude of NF-κB activation”.

With `CCCCCCCCCCCCCCCC(=O)OCCSC[C@H](N)C(=O)N[C@@H](COC(C)=O)C(=O)OC` [Compound 14a, 2-(((R)-3-(((S)-3-acetoxy-1-methoxy-1-oxopropan-2-yl)amino)-2-amino-3-oxopropyl)thio)ethyl palmitate] the “hTLR2-agonistic activity (in words)” value [2] was “virtually indistinguishable from that of 6d”.

For `CCCCCCCCCCCCCCCC(=O)OCCCSC[C@H](N)C(=O)N[C@@H](CO)C(=O)OC` [Compound 15, 3-((R)-2-amino-3-((S)-3-hydroxy-1-methoxy-1-oxopropan-2-ylamino)-3-oxopropylthio)propyl palmitate], the “TLR2-agonistic activity (in words), previously identified” value [3] is listed as “inactive”.

For `CCCCCCCCCCCCCCCC(=O)OCCCSC[C@H](NC(C)=O)C(=O)N[C@@H](CO)C(=O)OC` [Compound 16, 3-(((R)-2-acetamido-3-(((S)-3-hydroxy-1-methoxy-1-oxopropan-2-yl)amino)-3-oxopropyl)thio)propyl palmitate], the “hTLR2-agonistic activity (in words)” value [2] was “active, albeit much weaker in potency than 11d”.
